Sampled rows, rich in hits. Any-hit rate of the full collection: about 1.9%.
TbHK1 inh: blocks Trypanosoma brucei hexokinase 1 activity; inhibition, % at 10 µM; 0.11% of 220,000 active; recombinant TbHK1, G6PDH-coupled NADH A340;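 active means inhibition of 50% or more in the single-dose primary screen; inactive means inhibition below 50%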
Runt-CBFb FRET: Runt domain-CBFb interaction inhibition; Q01196+Q13951; Cerulean-Runt/Venus-CBFb FRET ratio 530/480, 1 h; inhibition, % at 20 µM; 0.46% of 220,000 active;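 active means inhibition over about 50% at 20 µM in the single-dose screen, limit read from the data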
Target sequence (Q01196 whole entry, looked up, the tested form may be a part): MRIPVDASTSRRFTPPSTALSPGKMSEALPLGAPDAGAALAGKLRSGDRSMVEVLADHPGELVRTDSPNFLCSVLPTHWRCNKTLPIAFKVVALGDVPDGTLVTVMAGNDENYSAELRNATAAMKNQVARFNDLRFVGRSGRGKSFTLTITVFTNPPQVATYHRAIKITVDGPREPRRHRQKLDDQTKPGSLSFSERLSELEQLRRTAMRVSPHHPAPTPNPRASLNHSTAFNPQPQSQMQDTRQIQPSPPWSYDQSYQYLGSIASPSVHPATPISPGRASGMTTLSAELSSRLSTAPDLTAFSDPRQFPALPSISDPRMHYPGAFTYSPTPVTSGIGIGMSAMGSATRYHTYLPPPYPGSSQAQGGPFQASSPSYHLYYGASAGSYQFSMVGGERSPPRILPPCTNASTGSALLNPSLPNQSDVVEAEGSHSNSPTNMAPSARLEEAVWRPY
Target sequence (Q13951 whole entry, looked up, the tested form may be a part): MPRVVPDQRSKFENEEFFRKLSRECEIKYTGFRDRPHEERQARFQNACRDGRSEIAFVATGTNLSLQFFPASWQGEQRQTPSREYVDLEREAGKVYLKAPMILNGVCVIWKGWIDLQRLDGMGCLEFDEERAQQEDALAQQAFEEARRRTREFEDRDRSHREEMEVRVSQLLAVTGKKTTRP
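Measured by: fluorescence energy transfer, 422 nm excitation, 530/480 nm emission; Assay system: Cerulean-Runt domain; Medium: Tris pH 7.5 buffer with BSA; Measure: loss of energy transfer signal; Controls: 5 µM unlabeled CBFb as full-inhibition high control; Incubation: protein complex preformed 1 h, compound exposure 1 h, room temperature, dark.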
RanGTP-Impb inh: inhibitors of RanGTP-importin-beta interaction, primary screen, biochemical, FRET, CFP-Ran, YFP-importin-beta, homogeneous | cell-free CFP-Ran/YFP-importin-beta FRET ratio | inhibition, % (test concentration not listed) | 1.1% of 300,000 active;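 active means more than half of the replicate wells show a fall in the fluorescence ratio signal beyond about 16%, limit read from the data, passing the limit was not always enough; inconclusive means exactly half of the replicate wells pass the set limit; inactive means fewer than half of replicates pass the limit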
Hck-Nef inh: blocks Nef-activated human Hck kinase | P08631 | Recombinant Hck-YEEI plus Nef, Z-Lyte FRET kinase assay | inhibition, % at 20 µM | 0.68% of 220,000 active;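 active means Hck-Nef kinase inhibition above about 50%, limit read from the data; inactive means inhibition below that limit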
Runt-SMMHC FRET: inhibitors of human RUNX1 Runt domain binding to CBFb-SMMHC. Q01196+Q13951. inhibition, % at 20 µM. Cerulean-Runt/Venus-CBFb-SMMHC FRET ratio 530/480, 1 h. 0.74% of 220,000 active;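 active means mean inhibition across duplicate retests at 20 µM reaching about 50%, limit read from the data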;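 further: inhibitors lower the FRET ratio by blocking Runt binding to CBFb-SMMHC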
Large screens that a line does not name were inactive.

CCOC(=O)c1c(NC(=O)CSc2nnc(-c3c[nH]c4ccccc34)n2C)sc2c1CCCC2	RanGTP-Impb inh 25.9
N#Cc1cc2c(=O)n3ccccc3nc2n(CCN2CCOCC2)c1=O	Runt-CBFb FRET 103, Runt-SMMHC FRET 143 (no result: TbHK1 inh, RanGTP-Impb inh, Hck-Nef inh)
C#CCNC(=O)C1=C[C@@H](c2cn(C(C)=O)c3ccccc23)C[C@@H](OCc2ccc(CO)cc2)O1	none
O=S1(=O)NC(CC2=CCCCC2)C2CCCCC2O1 (stereo not drawn)	none (no result: TbHK1 inh, Runt-CBFb FRET, Hck-Nef inh, Runt-SMMHC FRET)
COc1ccc(C(=O)NNC2=CC(=O)CC(C)(C)C2)cc1OC	RanGTP-Impb inh 26.2
c1ccc(-c2nnc(SCC3CCCCO3)nc2-c2ccccc2)cc1 (stereo not drawn)	none
O=S(=O)(Cc1ccccc1)N1CCNCC1	none (no result: TbHK1 inh, Runt-CBFb FRET, Hck-Nef inh, Runt-SMMHC FRET)
O=C(C1CCC1)N1CCC(O)(c2cccc(F)c2)CC1	none
Oc1nc(Nc2ccccc2)sc1/C=C1\C=Nc2ccccc21	RanGTP-Impb inh 21.1
COc1ccc(N2CCN(C(=O)c3cccnc3)CC2)c([N+](=O)[O-])c1	none
CCN1/C(=C/C(=O)c2ccco2)Sc2ccccc21	Hck-Nef inh 95
O=C1/C(=C\c2ccccn2)SC(=S)N1c1ccc(S(=O)(=O)Nc2nccs2)cc1	none
Cc1ccc(C(=O)c2c3ccc([N+](=O)[O-])cc3[n+]([O-])n2CCCN)cc1	none (no result: TbHK1 inh, Runt-CBFb FRET, Hck-Nef inh, Runt-SMMHC FRET)
CCCCc1cc(=O)oc2c(CN(C)C)c(O)ccc12	Hck-Nef inh 83, Runt-SMMHC FRET 107
Cc1cc(Nc2ccc(O)cc2)n2c(nc3ccccc32)c1C#N	none
CCN1CCN(S(=O)(=O)c2ccc(C)c([N+](=O)[O-])c2)CC1	none
Cc1occc1C(=O)NNC1=CC(=O)CC(C)(C)C1	RanGTP-Impb inh 25.7
Nc1c2c(nc3ccccc13)CCCC2	none
O=C(COC(=O)c1cncc(Br)c1)NC1CCCC1	none
Cc1occc1C(=O)NCCCCNC(=O)c1ccoc1C	none
Cc1cccc(C(=O)NC(=S)NCc2ccccc2)c1	none (no result: TbHK1 inh, Runt-CBFb FRET, Hck-Nef inh, Runt-SMMHC FRET)
CCn1c2ccccc2c2cc([N+](=O)[O-])ccc21	none
COc1nc(NCCc2ccc(OC)c(OC)c2)nc(OC)n1	none
Cc1ccc2nc3c(cc(C(=O)NC4CCCC4)c(=N)n3CCCn3ccnc3)c(=O)n2c1	RanGTP-Impb inh 156, Hck-Nef inh 110 (not shown: Runt-CBFb FRET, Runt-SMMHC FRET)
COc1cccc(N=c2oc3cc(O)ccc3cc2C(=O)NCC2CCCO2)c1 (stereo not drawn)	Runt-CBFb FRET 52, RanGTP-Impb inh 180, Hck-Nef inh 82, Runt-SMMHC FRET 90
CCc1nc(CN(C)C(=O)C2CCC(=O)N(CCc3cccc(F)c3)C2)no1 (stereo not drawn)	none (no result: TbHK1 inh, Runt-CBFb FRET, Hck-Nef inh, Runt-SMMHC FRET)
COc1ccc(CNC(=O)c2ccc(=O)oc2)cc1OC	Hck-Nef inh 56.8
O=c1[nH]c(=O)c2ncc(-c3ccc(Cl)cc3)nc2[nH]1	Runt-CBFb FRET 53.8, Runt-SMMHC FRET 85.3
Cc1ccc(C(=O)O)cc1-c1ccc(/C=C2\SC(=O)N(CC(=O)Nc3ccccc3)C2=O)o1	RanGTP-Impb inh 24.1
O=C(Cc1ccccc1)NCc1ccc(-n2cccc2)cc1	none (no result: RanGTP-Impb inh)
COc1cc(/C=N\Nc2nc(-c3ccc(C)cc3)c(NC(C)=O)s2)ccc1O	Hck-Nef inh 105.4
O=C(Nc1nc2ccc(S(=O)(=O)N3CCCCC3)cc2s1)c1ccncc1	none
Cc1cccc2nc(CSc3nc4ccccc4[nH]3)cn12	Runt-CBFb FRET 70.6
CCNc1nc(C)c(CN(C(C)=O)c2ccccc2)nc1C#N	Runt-SMMHC FRET 91.2
Cc1nn(-c2ccccc2)c2c1cc1c(=O)n(C)c(=O)nc-1n2-c1ccccc1F	RanGTP-Impb inh inconclusive, Hck-Nef inh 87
Cc1cc(C)c(C#N)c(SCC(=O)c2cc(C)n(CCc3ccccc3)c2C)n1	none
CCOC(=O)c1cc2c(=O)n3ccccc3nc2n(CCOC)c1=NC(=O)c1c(-c2c(F)cccc2Cl)noc1C	Runt-CBFb FRET 68.3, Runt-SMMHC FRET 86.3 (no result: RanGTP-Impb inh)
CC(=O)NCC(c1cccs1)S(=O)(=O)c1ccc(F)cc1 (stereo not drawn)	none (no result: TbHK1 inh, Runt-CBFb FRET, Hck-Nef inh, Runt-SMMHC FRET)

Compound activity from PubChem BioAssay.
